21 compounds from ChEMBL document CHEMBL4371074, “Discovery of Selective Matriptase and Hepsin Serine Protease Inhibitors: Useful Chemical Tools for Cancer Cell Biology” (J Med Chem, 2019) can be followed below.

In experiment [1] the target is T1, Serine protease hepsin (Homo sapiens, UniProt P05981). The experiment is described as follows: Inhibition of recombinant human C-terminal His10-tagged hepsin catalytic domain preincubated for 30 mins followed by Boc-QAR-AMC substrate addition and measured for 1 hr by fluorescence assay. The settings on record: read-out: Ki(app). The gist of the method:
(§1)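 HGFA was at 7.5 nM with Boc-QLR-AMC (Km 37 µM). Matriptase was at 0.2 nM and hepsin at 0.3 nM, both with Boc-QAR-AMC (Km 93 and 156 µM). Hepsin was pre-activated for 24 h at 37°C. Eleven inhibitor concentrations (0-20 µM, 2% DMSO) were given 30 min RT before substrate at Km. Fluorescence was read at ex 380/em 460 nm. IC50 came from a four-parameter fit, mean of three experiments.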

The target of experiment [2] is T2, Hepatocyte growth factor activator serine protease (Homo sapiens, UniProt Q04756).
T2 sequence (Q04756 whole entry): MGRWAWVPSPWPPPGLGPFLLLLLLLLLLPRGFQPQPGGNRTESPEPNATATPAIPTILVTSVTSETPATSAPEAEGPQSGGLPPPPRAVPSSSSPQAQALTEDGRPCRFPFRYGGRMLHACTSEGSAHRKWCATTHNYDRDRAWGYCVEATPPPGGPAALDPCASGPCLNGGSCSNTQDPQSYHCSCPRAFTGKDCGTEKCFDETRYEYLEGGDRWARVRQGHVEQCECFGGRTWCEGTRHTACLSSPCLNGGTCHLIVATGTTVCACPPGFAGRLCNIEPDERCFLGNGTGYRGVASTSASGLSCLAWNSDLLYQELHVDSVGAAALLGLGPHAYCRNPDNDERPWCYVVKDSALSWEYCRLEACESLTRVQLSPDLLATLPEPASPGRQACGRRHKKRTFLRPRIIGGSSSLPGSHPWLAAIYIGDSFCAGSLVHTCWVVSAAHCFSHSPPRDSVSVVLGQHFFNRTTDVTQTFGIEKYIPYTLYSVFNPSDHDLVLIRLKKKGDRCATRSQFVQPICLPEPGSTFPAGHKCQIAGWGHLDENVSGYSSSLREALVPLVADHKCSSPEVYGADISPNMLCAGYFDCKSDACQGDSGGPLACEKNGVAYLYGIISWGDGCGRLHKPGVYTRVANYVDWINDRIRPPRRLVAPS
The experiment is described as follows: Inhibition of HGFA catalytic domain (unknown origin) preincubated for 30 mins followed by Boc-QLR-AMC substrate addition and measured for 1 hr by fluorescence assay. The settings on record: read-out: Ki(app).

Experiment [3] concerns the target T3, Suppressor of tumorigenicity 14 protein (Homo sapiens, UniProt Q9Y5Y6).
T3 sequence (Q9Y5Y6 whole entry): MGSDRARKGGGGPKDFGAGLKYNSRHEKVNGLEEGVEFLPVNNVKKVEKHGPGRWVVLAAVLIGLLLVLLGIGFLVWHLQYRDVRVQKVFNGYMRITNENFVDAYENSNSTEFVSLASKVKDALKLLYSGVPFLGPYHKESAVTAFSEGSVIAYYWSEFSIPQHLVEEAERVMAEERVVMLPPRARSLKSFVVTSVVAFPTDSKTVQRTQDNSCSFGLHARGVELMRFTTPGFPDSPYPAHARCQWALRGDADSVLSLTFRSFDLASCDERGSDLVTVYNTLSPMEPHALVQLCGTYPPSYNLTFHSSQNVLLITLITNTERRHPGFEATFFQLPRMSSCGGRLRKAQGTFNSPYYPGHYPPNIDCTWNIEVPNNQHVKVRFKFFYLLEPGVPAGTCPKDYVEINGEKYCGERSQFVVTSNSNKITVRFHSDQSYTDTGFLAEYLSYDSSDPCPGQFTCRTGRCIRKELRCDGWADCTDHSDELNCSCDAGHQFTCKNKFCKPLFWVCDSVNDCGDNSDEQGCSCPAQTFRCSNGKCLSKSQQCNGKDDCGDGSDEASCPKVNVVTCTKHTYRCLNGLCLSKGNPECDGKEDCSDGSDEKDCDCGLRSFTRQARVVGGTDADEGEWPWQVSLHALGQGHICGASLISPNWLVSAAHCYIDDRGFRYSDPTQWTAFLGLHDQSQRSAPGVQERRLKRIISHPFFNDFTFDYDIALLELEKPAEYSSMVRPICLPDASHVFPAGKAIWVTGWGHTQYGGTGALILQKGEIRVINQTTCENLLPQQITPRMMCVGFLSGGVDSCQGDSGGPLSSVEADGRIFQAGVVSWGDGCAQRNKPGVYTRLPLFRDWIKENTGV
The experiment is described as follows: Inhibition of recombinant human N-terminal His6-tagged matriptase catalytic domain expressed in Escherichia coli preincubated for 30 mins followed by Boc-QAR-AMC substrate addition and measured for 1 hr by fluorescence assay. The settings on record: read-out: Ki(app). The gist of the method:
as §1

For experiment [4], the species on record is Homo sapiens. The experiment is described as follows: Selectivity ratio of Ki(app) for recombinant human N-terminal His6-tagged matriptase catalytic domain expressed in Escherichia coli to Ki(app) for recombinant human C-terminal His10-tagged hepsin catalytic domain.
Experiment [5] is filed under the species Homo sapiens. Put plainly: Selectivity ratio of Ki(app) for recombinant human C-terminal His10-tagged hepsin catalytic domain to Ki(app) for recombinant human N-terminal His6-tagged matriptase catalytic domain expressed in Escherichia coli.
Experiment [6] has as its target T1, Serine protease hepsin. Put plainly: Inhibition of hepsin (unknown origin) expressed in MCF10A cells assessed as reduction in desmosomal cadherin desmoglein 2 loss at 1 uM after 45 mins by Hoechst 33258 staining based immunofluorescence microscopic method. It counts as cell-based. The gist of the method: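 MCF10A-Indu20-hepsin cells were grown as 2D monolayers on coverslips, with or without doxycycline induction, and pretreated with inhibitor at 1 µM. They were fixed and permeabilized in ice-cold methanol for 5 min and blocked in 0.1% BSA/PBS for 30 min. Staining used anti-desmoglein 2 and anti-hepsin, then Alexa secondaries for 45 min RT, with Hoechst nuclei. Confocal images were scored; cells with pericellular desmoglein 2 on at least two sides counted positive.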

Experiment [7] addresses T1, Serine protease hepsin. The experiment is described as follows: Inhibition of hepsin (unknown origin) expressed in MCF10A cells preincubated for 30 mins followed by Boc-QRR-AMC substrate addition and measured for 1 hr by fluorescence assay.

The IC50 is the concentration at which inhibition is half-maximal.

Activity calls are given as the source filed them. The calls are words filed in the database; no cut-off is given here.

Turning to `N=C(N)NCCC[C@H](NC(=O)[C@H](CC(=O)O)NC(=O)OCC1c2ccccc2-c2ccccc21)C(=O)c1nc2ccccc2s1`, the Ki is 98 nM in experiment [1], greater than 10000 nM in experiment [2] and 294 nM in experiment [3]. For the same compound, in experiment [4], the Ratio Ki(app) came out at 3.
Turning to `C[C@@H](O)[C@H](NC(=O)OCC1c2ccccc2-c2ccccc21)C(=O)N[C@@H](CCCNC(=N)N)C(=O)c1nc2ccccc2s1`, the Ki in experiment [1] was 180 nM; in experiment [2] it was greater than 10000 nM; in experiment [3] it was 271 nM. For the same compound, in experiment [4], the Ratio Ki(app) was found to be 1.5.
As for `N=C(N)NCCC[C@H](NC(=O)OCC1c2ccccc2-c2ccccc21)C(=O)N[C@@H](CCCNC(=N)N)C(=O)c1nc2ccccc2s1`, the Ki was 102 nM in experiment [1], 8630 nM in experiment [2] and 3.9 nM in experiment [3]. For the same compound, in experiment [5], the Ratio Ki(app) worked out at 26.
Consider `CC[C@H](C)[C@H](NC(=O)OCC1c2ccccc2-c2ccccc21)C(=O)N[C@@H](CCCNC(=N)N)C(=O)c1nc2ccccc2s1`, for which the Ki in experiment [1] was found to be 228 nM; in experiment [2], 4300 nM; in experiment [3], 486 nM. Further, the Ratio Ki(app) in experiment [4] amounted to 2.1.
Consider `CC(=O)N[C@@H](CO)C(=O)N[C@@H](CCCCN)C(=O)N[C@@H](CC(C)C)C(=O)N[C@@H](CCCNC(=N)N)C(=O)c1nc2ccccc2s1`, for which the Ki in experiment [3] came out at 3.1 nM. Moreover, in experiment [4], the Ratio Ki(app) worked out at 19.
For `N=C(N)NCCC[C@H](NC(=O)[C@H](CCC(N)=O)NC(=O)OCC1c2ccccc2-c2ccccc21)C(=O)c1nc2ccccc2s1`, the figures for the Ki in experiment [1], in experiment [2] and in experiment [3] were 116 nM, 6830 nM and 0.65 nM, respectively. Besides, the Ratio Ki(app) in experiment [5] came out at 179.
On to `N=C(N)NCCC[C@H](NC(=O)[C@H](Cc1c[nH]c2ccccc12)NC(=O)OCC1c2ccccc2-c2ccccc21)C(=O)c1nc2ccccc2s1`, for which the Ki in experiment [1] was 302 nM; in experiment [2] it was 3200 nM; in experiment [3], 294 nM. The Ratio Ki(app) in experiment [5] and in experiment [4] was 1 throughout.
On to `C[C@H](NC(=O)OCC1c2ccccc2-c2ccccc21)C(=O)N[C@@H](CCCNC(=N)N)C(=O)c1nc2ccccc2s1`, for which the results for the Ki in experiment [1], in experiment [2] and in experiment [3] were 240 nM, 7980 nM and 0.36 nM, respectively. Moreover, the Ratio Ki(app) in experiment [5] was 667.
The corresponding values for `N=C(N)NCCC[C@H](NC(=O)[C@H](Cc1cnc[nH]1)NC(=O)OCC1c2ccccc2-c2ccccc21)C(=O)c1nc2ccccc2s1` are 226 nM, 6120 nM, 11 nM and 21.
Consider `N=C(N)NCCC[C@H](NC(=O)[C@H](Cc1ccccc1)NC(=O)OCC1c2ccccc2-c2ccccc21)C(=O)c1nc2ccccc2s1`, for which the Ki in experiment [1] was 764 nM; in experiment [3] it was 188 nM. In addition, the Ratio Ki(app) in experiment [5] is 4.
With `N=C(N)NCCC[C@H](NC(=O)[C@H](CC(N)=O)NC(=O)OCC1c2ccccc2-c2ccccc21)C(=O)c1nc2ccccc2s1`, the Ki in experiment [2] came to 4770 nM. The inhibition result in experiment [6] is “Active”. Further, the Ratio Ki(app) in experiment [4] is 62. The compound also displayed an IC50 in experiment [7] of 92 nM.
As to `N=C(N)NCCC[C@H](NC(=O)[C@H](CO)NC(=O)OCC1c2ccccc2-c2ccccc21)C(=O)c1nc2ccccc2s1`, the Ki was 555 nM in experiment [1], greater than 10000 nM in experiment [2] and 4.9 nM in experiment [3]. For the same compound, the Ratio Ki(app) in experiment [5] was 113.
The corresponding values for `N=C(N)NCCC[C@H](NC(=O)[C@H](Cc1ccc(O)cc1)NC(=O)OCC1c2ccccc2-c2ccccc21)C(=O)c1nc2ccccc2s1` are 256 nM, 2960 nM, 25 nM and 10.
Regarding `CC(C)C[C@H](NC(=O)OCC1c2ccccc2-c2ccccc21)C(=O)N[C@@H](CCCNC(=N)N)C(=O)c1nc2ccccc2s1`, the Ki in experiment [1] was 67 nM; in experiment [2], 468 nM; in experiment [3] it was 253 nM. Also, the Ratio Ki(app) in experiment [4] worked out at 3.8.
For the compound `N=C(N)NCCC[C@H](NC(=O)[C@H](CCCCN)NC(=O)OCC1c2ccccc2-c2ccccc21)C(=O)c1nc2ccccc2s1`, the Ki is 104 nM in experiment [1], greater than 10000 nM in experiment [2] and 0.22 nM in experiment [3]. For the same compound, the Ratio Ki(app) in experiment [5] is 473.
Consider `CC(=O)N[C@@H](CCCCN)C(=O)N[C@@H](CCC(N)=O)C(=O)N[C@@H](CC(C)C)C(=O)N[C@@H](CCCNC(=N)N)C(=O)c1nc2ccccc2s1`, for which the Ratio Ki(app) in experiment [4] is 6.1.
Turning to `N=C(N)NCCC[C@H](NC(=O)CNC(=O)OCC1c2ccccc2-c2ccccc21)C(=O)c1nc2ccccc2s1`, the Ki in experiment [2] is 9370 nM. The inhibition result in experiment [6] was “inactive”. In addition, the Ratio Ki(app) in experiment [5] was determined as 6390. Moreover, the IC50 in experiment [7] was greater than 10000 nM.
Consider `CC(C)[C@H](NC(=O)OCC1c2ccccc2-c2ccccc21)C(=O)N[C@@H](CCCNC(=N)N)C(=O)c1nc2ccccc2s1`, for which the Ki was 125 nM in experiment [1], 4630 nM in experiment [2] and 18 nM in experiment [3]. For the same compound, the Ratio Ki(app) in experiment [5] was found to be 6.9.
For `N=C(N)NCCC[C@H](NC(=O)[C@H](CCC(=O)O)NC(=O)OCC1c2ccccc2-c2ccccc21)C(=O)c1nc2ccccc2s1`, the results for the Ki in experiment [1], in experiment [2] and in experiment [3] were 372 nM, greater than 10000 nM and 7.2 nM, respectively. In addition, in experiment [5], the Ratio Ki(app) amounted to 52.
The corresponding values for `N=C(N)NCCC[C@H](NC(=O)[C@@H]1CCCN1C(=O)OCC1c2ccccc2-c2ccccc21)C(=O)c1nc2ccccc2s1` are 391 nM, greater than 10000 nM, 0.5 nM and 782.
Turning to `CSCC[C@H](NC(=O)OCC1c2ccccc2-c2ccccc21)C(=O)N[C@@H](CCCNC(=N)N)C(=O)c1nc2ccccc2s1`, the Ki in experiment [1] turned out to be 227 nM; in experiment [3] it was 5.4 nM.
